Measurements taken from ChEMBL document CHEMBL4152188, “Design, synthesis and biological evaluation of C(4) substituted monobactams as antibacterial agents against multidrug-resistant Gram-negative bacteria” (Eur J Med Chem, 2018).
Converted amounts (≈) assume the structure as drawn.

Experiments:
Type in all cases: functional
Escherichia coli [1] = assay: Antibacterial activity against extended-spectrum beta-lactamase producing Escherichia coli isolate 212648 after 18 hrs by CLSI broth microdilution method; conditions: isolate 212648, 18 h
Escherichia coli [2] = assay: Selectivity index, ratio of MIC for against extended-spectrum beta-lactamase producing Escherichia coli isolate 208687 to MIC for extended-spectrum beta-lactamase producing Escherichia coli isolate 208687 in presence of BPL
Escherichia coli [3] = assay: Antibacterial activity against Escherichia coli isolate 210737 after 18 hrs by CLSI broth microdilution method; conditions: isolate 210737, 18 h
Escherichia coli [4] = assay: Antibacterial activity against extended-spectrum beta-lactamase producing Escherichia coli isolate 208687 after 18 hrs by CLSI broth microdilution method; conditions: isolate 208687, 18 h
Escherichia coli [5] = assay: Antibacterial activity against extended-spectrum beta-lactamase producing Escherichia coli isolate 208687 after 18 hrs in presence of BPL by CLSI broth microdilution method; conditions: isolate 208687, 18 h
How it was run: (§1)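 CLSI broth microdilution against clinical isolates (ESBL E. coli, KPC-2 MDR K. pneumoniae, IMP-4 MDR P. aeruginosa; five per species). Iron limitation: Mueller-Hinton broth supplemented with 16 mg/liter 2,2'-bipyridyl to complex iron and induce iron uptake systems. Read-out: MIC.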

Escherichia coli [6] = assay: Antibacterial activity against Escherichia coli isolate 210737 after 18 hrs in presence of BPL by CLSI broth microdilution method; conditions: isolate 210737, 18 h; how it was run: as §1
Escherichia coli [7] = assay: Selectivity index, ratio of MIC for against Escherichia coli isolate 210737 to MIC for Escherichia coli isolate 210737 in presence of BPL
Escherichia coli [8] = assay: Antibacterial activity against extended-spectrum beta-lactamase producing Escherichia coli isolate 212648 after 18 hrs in presence of BPL by CLSI broth microdilution method; conditions: isolate 212648, 18 h; how it was run: as §1
Escherichia coli [9] = assay: Selectivity index, ratio of MIC for against extended-spectrum beta-lactamase producing Escherichia coli isolate 212648 to MIC for extended-spectrum beta-lactamase producing Escherichia coli isolate 212648 in presence of BPL
Escherichia coli [10] = assay: Antibacterial activity against extended-spectrum beta-lactamase producing Escherichia coli isolate 209285 after 18 hrs by CLSI broth microdilution method; conditions: isolate 209285, 18 h
Escherichia coli [11] = assay: Antibacterial activity against extended-spectrum beta-lactamase producing Escherichia coli isolate 209285 after 18 hrs in presence of BPL by CLSI broth microdilution method; conditions: isolate 209285, 18 h; how it was run: as §1
Escherichia coli [12] = assay: Selectivity index, ratio of MIC for against extended-spectrum beta-lactamase producing Escherichia coli isolate 209285 to MIC for extended-spectrum beta-lactamase producing Escherichia coli isolate 209285 in presence of BPL
Escherichia coli [13] = assay: Antibacterial activity against extended-spectrum beta-lactamase producing Escherichia coli isolate 106342 after 18 hrs by CLSI broth microdilution method; conditions: isolate 106342, 18 h
Escherichia coli [14] = assay: Antibacterial activity against extended-spectrum beta-lactamase producing Escherichia coli isolate 106342 after 18 hrs in presence of BPL by CLSI broth microdilution method; conditions: isolate 106342, 18 h; how it was run: as §1
Escherichia coli [15] = assay: Selectivity index, ratio of MIC for against extended-spectrum beta-lactamase producing Escherichia coli isolate 106342 to MIC for extended-spectrum beta-lactamase producing Escherichia coli isolate 106342 in presence of BPL
Klebsiella pneumoniae [16] = assay: Antibacterial activity against KPC-2 producing Klebsiella pneumoniae isolate 212423 after 18 hrs by CLSI broth microdilution method; conditions: isolate 212423, 18 h
Klebsiella pneumoniae [17] = assay: Antibacterial activity against KPC-2 producing Klebsiella pneumoniae isolate 212423 after 18 hrs in presence of BPL by CLSI broth microdilution method; conditions: isolate 212423, 18 h; how it was run: as §1
Klebsiella pneumoniae [18] = assay: Selectivity index, ratio of MIC for against KPC-2 producing Klebsiella pneumoniae isolate 212423 to MIC for against KPC-2 producing Klebsiella pneumoniae isolate 212423 in presence of BPL
Klebsiella pneumoniae [19] = assay: Antibacterial activity against KPC-2 producing Klebsiella pneumoniae isolate 209632 after 18 hrs by CLSI broth microdilution method; conditions: isolate 209632, 18 h
Klebsiella pneumoniae [20] = assay: Antibacterial activity against KPC-2 producing Klebsiella pneumoniae isolate 209632 after 18 hrs in presence of BPL by CLSI broth microdilution method; conditions: isolate 209632, 18 h; how it was run: as §1
Klebsiella pneumoniae [21] = assay: Selectivity index, ratio of MIC for against KPC-2 producing Klebsiella pneumoniae isolate 209632 to MIC for against KPC-2 producing Klebsiella pneumoniae isolate 209632 in presence of BPL
Klebsiella pneumoniae [22] = assay: Antibacterial activity against KPC-2 producing Klebsiella pneumoniae isolate 209735 after 18 hrs by CLSI broth microdilution method; conditions: isolate 209735, 18 h
Klebsiella pneumoniae [23] = assay: Antibacterial activity against KPC-2 producing Klebsiella pneumoniae isolate 209735 after 18 hrs in presence of BPL by CLSI broth microdilution method; conditions: isolate 209735, 18 h; how it was run: as §1
Klebsiella pneumoniae [24] = assay: Selectivity index, ratio of MIC for against KPC-2 producing Klebsiella pneumoniae isolate 209735 to MIC for against KPC-2 producing Klebsiella pneumoniae isolate 209735 in presence of BPL
Klebsiella pneumoniae [25] = assay: Antibacterial activity against KPC-2 producing Klebsiella pneumoniae isolate 212232 after 18 hrs by CLSI broth microdilution method; conditions: isolate 212232, 18 h
Klebsiella pneumoniae [26] = assay: Antibacterial activity against KPC-2 producing Klebsiella pneumoniae isolate 212232 after 18 hrs in presence of BPL by CLSI broth microdilution method; conditions: isolate 212232, 18 h; how it was run: as §1
Klebsiella pneumoniae [27] = assay: Selectivity index, ratio of MIC for against KPC-2 producing Klebsiella pneumoniae isolate 212232 to MIC for against KPC-2 producing Klebsiella pneumoniae isolate 212232 in presence of BPL
Klebsiella pneumoniae [28] = assay: Antibacterial activity against KPC-2 producing Klebsiella pneumoniae isolate 212229 after 18 hrs by CLSI broth microdilution method; conditions: isolate 212229, 18 h
Klebsiella pneumoniae [29] = assay: Antibacterial activity against KPC-2 producing Klebsiella pneumoniae isolate 212229 after 18 hrs in presence of BPL by CLSI broth microdilution method; conditions: isolate 212229, 18 h; how it was run: as §1
Klebsiella pneumoniae [30] = assay: Selectivity index, ratio of MIC for against KPC-2 producing Klebsiella pneumoniae isolate 212229 to MIC for against KPC-2 producing Klebsiella pneumoniae isolate 212229 in presence of BPL
Pseudomonas aeruginosa [31] = assay: Antibacterial activity against IMP-4 producing Pseudomonas aeruginosa isolate 212886 after 18 hrs by CLSI broth microdilution method; conditions: isolate 212886, 18 h
Pseudomonas aeruginosa [32] = assay: Antibacterial activity against IMP-4 producing Pseudomonas aeruginosa isolate 212886 after 18 hrs in presence of BPL by CLSI broth microdilution method; conditions: isolate 212886, 18 h; how it was run: as §1
Pseudomonas aeruginosa [33] = assay: Selectivity index, ratio of MIC for against IMP-4 producing Pseudomonas aeruginosa isolate 212886 to MIC for against IMP-4 producing Pseudomonas aeruginosa isolate 212886 in presence of BPL
Pseudomonas aeruginosa [34] = assay: Antibacterial activity against IMP-4 producing Pseudomonas aeruginosa isolate 209471 after 18 hrs by CLSI broth microdilution method; conditions: isolate 209471, 18 h
Pseudomonas aeruginosa [35] = assay: Antibacterial activity against IMP-4 producing Pseudomonas aeruginosa isolate 209471 after 18 hrs in presence of BPL by CLSI broth microdilution method; conditions: isolate 209471, 18 h; how it was run: as §1
Pseudomonas aeruginosa [36] = assay: Selectivity index, ratio of MIC for against IMP-4 producing Pseudomonas aeruginosa isolate 209471 to MIC for against IMP-4 producing Pseudomonas aeruginosa isolate 209471 in presence of BPL
Pseudomonas aeruginosa [37] = assay: Antibacterial activity against IMP-4 producing Pseudomonas aeruginosa isolate 208247 after 18 hrs by CLSI broth microdilution method; conditions: isolate 208247, 18 h
Pseudomonas aeruginosa [38] = assay: Antibacterial activity against IMP-4 producing Pseudomonas aeruginosa isolate 208247 after 18 hrs in presence of BPL by CLSI broth microdilution method; conditions: isolate 208247, 18 h; how it was run: as §1
Pseudomonas aeruginosa [39] = assay: Selectivity index, ratio of MIC for against IMP-4 producing Pseudomonas aeruginosa isolate 208247 to MIC for against IMP-4 producing Pseudomonas aeruginosa isolate 208247 in presence of BPL
Pseudomonas aeruginosa [40] = assay: Antibacterial activity against IMP-4 producing Pseudomonas aeruginosa isolate 209321 after 18 hrs by CLSI broth microdilution method; conditions: isolate 209321, 18 h
Pseudomonas aeruginosa [41] = assay: Antibacterial activity against IMP-4 producing Pseudomonas aeruginosa isolate 209321 after 18 hrs in presence of BPL by CLSI broth microdilution method; conditions: isolate 209321, 18 h; how it was run: as §1
Pseudomonas aeruginosa [42] = assay: Selectivity index, ratio of MIC for against IMP-4 producing Pseudomonas aeruginosa isolate 209321 to MIC for against IMP-4 producing Pseudomonas aeruginosa isolate 209321 in presence of BPL
Pseudomonas aeruginosa [43] = assay: Antibacterial activity against IMP-4 producing Pseudomonas aeruginosa isolate 207272 after 18 hrs by CLSI broth microdilution method; conditions: isolate 207272, 18 h
Pseudomonas aeruginosa [44] = assay: Antibacterial activity against IMP-4 producing Pseudomonas aeruginosa isolate 207272 after 18 hrs in presence of BPL by CLSI broth microdilution method; conditions: isolate 207272, 18 h; how it was run: as §1
Pseudomonas aeruginosa [45] = assay: Selectivity index, ratio of MIC for against IMP-4 producing Pseudomonas aeruginosa isolate 207272 to MIC for against IMP-4 producing Pseudomonas aeruginosa isolate 207272 in presence of BPL

`CC(C)C(O/N=C(\C(=O)N[C@@H]1C(=O)N(S(=O)(=O)O)[C@@H]1CN1CCNC1=O)c1csc(N)n1)c1cc(=O)c(O)cn1O` (stereo not given in full) was tested, and the MIC (Escherichia coli [1]) was 2 µg/mL (≈ 3.25 µM), the “Selectivity Index” value (Escherichia coli [2]) was 2 and the MIC (Escherichia coli [3]) was 0.5 µg/mL (≈ 0.814 µM). It also gave an MIC (Escherichia coli [4]) of 1 µg/mL (≈ 1.63 µM), an MIC (Escherichia coli [5]) of 0.5 µg/mL and an MIC (Escherichia coli [6]) of 0.25 µg/mL. The “Selectivity Index” value (Escherichia coli [7]) was 2, the MIC (Escherichia coli [8]) was 2 µg/mL and the “Selectivity Index” value (Escherichia coli [9]) was 1. For the same molecule, the MIC (Escherichia coli [10]) was 1 µg/mL (≈ 1.63 µM), the MIC (Escherichia coli [11]) was 0.25 µg/mL and the “Selectivity Index” value (Escherichia coli [12]) was 4. For the same molecule, the MIC (Escherichia coli [13]) was 1 µg/mL (≈ 1.63 µM), the MIC (Escherichia coli [14]) was 1 µg/mL and the “Selectivity Index” value (Escherichia coli [15]) was 1. The MIC (Klebsiella pneumoniae [16]) was 0.5 µg/mL (≈ 0.814 µM), the MIC (Klebsiella pneumoniae [17]) was 0.125 µg/mL and the “Selectivity Index” value (Klebsiella pneumoniae [18]) was 4. The MIC (Klebsiella pneumoniae [19]) was 4 µg/mL (≈ 6.51 µM), the MIC (Klebsiella pneumoniae [20]) was 4 µg/mL and the “Selectivity Index” value (Klebsiella pneumoniae [21]) was 1. For the same molecule, the MIC (Klebsiella pneumoniae [22]) was 16 µg/mL (≈ 26 µM), the MIC (Klebsiella pneumoniae [23]) was 4 µg/mL and the “Selectivity Index” value (Klebsiella pneumoniae [24]) was 4. The MIC (Klebsiella pneumoniae [25]) was 1 µg/mL (≈ 1.63 µM), the MIC (Klebsiella pneumoniae [26]) was 0.25 µg/mL and the “Selectivity Index” value (Klebsiella pneumoniae [27]) was 4. The MIC (Klebsiella pneumoniae [28]) was 0.25 µg/mL (≈ 0.407 µM), the MIC (Klebsiella pneumoniae [29]) was 0.125 µg/mL and the “Selectivity Index” value (Klebsiella pneumoniae [30]) was 2. For the same molecule, the MIC (Pseudomonas aeruginosa [31]) was 32 µg/mL (≈ 52.1 µM), the MIC (Pseudomonas aeruginosa [32]) was 32 µg/mL and the “Selectivity Index” value (Pseudomonas aeruginosa [33]) was 1. For the same molecule, the MIC (Pseudomonas aeruginosa [34]) was 32 µg/mL (≈ 52.1 µM), the MIC (Pseudomonas aeruginosa [35]) was 32 µg/mL and the “Selectivity Index” value (Pseudomonas aeruginosa [36]) was 1. For the same molecule, the MIC (Pseudomonas aeruginosa [37]) was 64 µg/mL (≈ 104 µM), the MIC (Pseudomonas aeruginosa [38]) was 64 µg/mL and the “Selectivity Index” value (Pseudomonas aeruginosa [39]) was 1. For the same molecule, the MIC (Pseudomonas aeruginosa [40]) was 32 µg/mL (≈ 52.1 µM), the MIC (Pseudomonas aeruginosa [41]) was 32 µg/mL and the “Selectivity Index” value (Pseudomonas aeruginosa [42]) was 1. The MIC (Pseudomonas aeruginosa [43]) was 32 µg/mL (≈ 52.1 µM), the MIC (Pseudomonas aeruginosa [44]) was 32 µg/mL and the “Selectivity Index” value (Pseudomonas aeruginosa [45]) was 1.
